Experimental data from ChEMBL document CHEMBL1138827, “Design of new cognition enhancers: from computer prediction to synthesis and biological evaluation” (2004).

How the values were obtained:
Rattus norvegicus [1] = assay: Effect on increase in reflex latent time after administration of 1 mg/kg of the compound; format: functional
Procedure, shortened: (§1)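 Rats (180-200 g), scopolamine-induced amnesia in a step-through passive avoidance task. Scopolamine 2 mg/kg ip 15 min before training; test substance suspended in 0.5% Tween-80, given ip at 1 or 10 mg/kg 30 min before training; vehicle controls. Retention tested 24 h later: latency to enter dark chamber (max 180 s) and % animals not entering. n=12 per group.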

Rattus norvegicus [2] = assay: Effect on latency to enter dark chamber after administration of 1 mg/kg of the compound; format: functional; procedure, shortened: as §1
Rattus norvegicus [3] = assay: Effect on number of animals not entering the dark chamber after administration of 10 mg/kg of the compound
Rattus norvegicus [4] = assay: Effect on increase in reflex latent time after administration of 600 mg/kg of the compound; format: functional
Rattus norvegicus [5] = assay: Effect on increase in reflex latent time after administration of 400 mg/kg of the compound; format: functional
Rattus norvegicus [6] = organism: Rattus norvegicus; assay: […]; format: functional; conditions: dose 400 mg/kg
Rattus norvegicus [7] = assay: Effect on increase in reflex latent time after administration of 10 mg/kg of the compound; format: functional; procedure, shortened: as §1

| SMILES | Time (Rattus norvegicus [1]) [s] | Number (Rattus norvegicus [2]) [%] | Number (Rattus norvegicus [3]) [%] | Time (Rattus norvegicus [2]) [s] | Number (Rattus norvegicus [4]) [%] | Time (Rattus norvegicus [5]) [s] | Number (Rattus norvegicus [6]) [%] | Number (Rattus norvegicus [7]) [%] |
| --- | --- | --- | --- | --- | --- | --- | --- | --- |
| CN1[C@@H]2C[C@@H](OC(=O)[C@H](CO)c3ccccc3)C[C@H]1[C@@H]1O[C@@H]12 [SCOPOLAMINE] | 53 | 17 | – | – | – | – | – | – |
| O=[N+]([O-])c1ccc(/C=N/c2nccs2)cc1 | 68 | 42 | 50 | 129 | – | – | – | – |
| O=[N+]([O-])c1ccc(/C=N/c2nc(-c3ccccc3)cs2)cc1 | 157 | 58 | 42 | 88 | – | – | – | – |
| Cc1csc(/N=C/c2ccc([N+](=O)[O-])cc2)n1 | 76 | 42 | 50 | 126 | – | – | – | – |
| Clc1ccc(/C=N/c2nccs2)cc1 | 61 | 25 | 66 | 123 | – | – | – | – |
| Oc1ccc(/C=N/c2nccs2)cc1 | 96 | 42 | 14 | 41 | – | – | – | – |
| Oc1ccc(/C=N/c2nc3ccccc3s2)cc1 | 104 | 58 | 0 | 15 | – | – | – | – |
| C(=N\c1nc(-c2ccccc2)cs1)/c1ccccc1 | 12 | 0 | 33 | 68 | – | – | – | – |
| NC(=O)CN1CCCC1=O [PIRACETAM] | – | – | – | – | 58 | 75 | 33 | – |
| CC(=O)N1CCOC1c1cccc(Cl)c1 (configuration not stated) | 25 | 0 | – | 103 | – | – | – | 58 |
